This is a sample that favours compounds with a hit; in the whole collection about 3.5% have one here.
FXIIa inh 1536: human FXIIa protease inhibitors, primary screen, biochemical, 1536-well. purified FXIIa, Boc-QGR-AMC fluorogenic substrate, 2 h. AID 800, 2007. inhibition, % at 5 µM. Coagulation factor XII (Homo sapiens), P00748. 0.3% of 220,000 active; in the data active means inhibition above about 40%;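 further: 0% = enzyme with no compound and 100% = blank without enzyme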
Thrombin inh: human alpha-thrombin inhibitors, primary screen, counter-screen for coagulation protease inhibitor project, biochemical, 1536-well, fluorogenic AMC substrate; Prothrombin (Homo sapiens), P00734; Boc-VPR-AMC fluorogenic substrate cleavage; inhibition, % at 5 µM; 0.26% of 220,000 active;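 active means inhibition at or above 40%; inactive means inhibition below 40%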;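 further: 0% = enzyme with no compound and 100% = wells without enzyme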
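Test system: human alpha-thrombin; medium: pH 7.5 Tris-saline with Tween 20; times: reaction at room temperature; signal: AMC fluorescence at 355 nm excitation and 460 nm emission; also added: Boc-VPR-AMC substrate, 15 µM final; dosing: one concentration per compound, 5 µM, with 0.2% DMSO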
KLK5 inh: human KLK5 protease inhibitors, primary screen, biochemical, 1536-well. recombinant hK5, fluorogenic AMC substrate cleavage. inhibition, % at 5 µM. 0.59% of 210,000 active. AID 873, 2007;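 active means inhibition of 40% or more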;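 further: 0% = enzyme controls without compound and 100% = no-enzyme blanks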
FXIa inh: human FXIa protease inhibitors, primary screen, biochemical, 1536-well; 0.14% of 220,000 active; purified FXIa, Boc-Glu-Ala-Arg-AMC fluorogenic substrate; inhibition, % at 5 µM; AID 798, 2007; Coagulation factor XI (Homo sapiens), P03951;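 active means inhibition of at least 40%; inactive means inhibition below 40%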;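 further: fluorescence of freed AMC excited at 355 nm; 0% = enzyme without compound and 100% = no enzyme blank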
Target sequence (P03951 19-387 limits assumed): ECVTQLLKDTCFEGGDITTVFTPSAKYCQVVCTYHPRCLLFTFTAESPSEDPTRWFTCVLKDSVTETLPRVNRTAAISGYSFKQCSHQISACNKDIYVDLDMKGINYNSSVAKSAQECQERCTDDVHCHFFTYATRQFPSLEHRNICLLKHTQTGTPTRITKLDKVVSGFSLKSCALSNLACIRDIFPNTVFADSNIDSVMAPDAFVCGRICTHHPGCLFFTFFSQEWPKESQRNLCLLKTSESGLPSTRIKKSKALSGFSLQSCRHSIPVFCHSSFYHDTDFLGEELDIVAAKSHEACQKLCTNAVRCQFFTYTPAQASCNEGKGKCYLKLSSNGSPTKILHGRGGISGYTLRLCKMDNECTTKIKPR
Target sequence (P03951 388-625 limits assumed): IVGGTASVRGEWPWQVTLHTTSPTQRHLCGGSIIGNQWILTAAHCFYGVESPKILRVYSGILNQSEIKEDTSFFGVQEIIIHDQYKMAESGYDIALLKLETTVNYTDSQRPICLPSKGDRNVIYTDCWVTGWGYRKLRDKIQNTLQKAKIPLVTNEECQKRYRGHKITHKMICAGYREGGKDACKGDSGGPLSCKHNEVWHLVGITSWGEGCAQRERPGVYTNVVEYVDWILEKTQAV
STAT3 activator: IL-6 driven STAT3 reporter potentiators, primary screen, U3A cells, luciferase, luminescence, MLSCN library; IL-6 STAT3-luciferase reporter; 100% = signal with IL-6 EC80 alone; activation (% of control), % at 5.6 µM; 0.91% of 190,000 active; AID 871, 2007;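 active means activation above the screen-wide mean of compound activation plus 3 SD, cut at about 130% in these data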;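 further: 0% = background luminescence of wells with medium and substrate only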
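Material: human STAT1-deficient U3A cells with stable STAT3-luciferase reporter / Probe or stimulus: IL-6 stimulus at 33 ng/mL final / Schedule: 1 h compound pre-exposure, 6 h IL-6 stimulation, 37 °C / Technique: luminescence / Read-out basis: percent of IL-6-only median luminescence / Control set: IL-6-only high control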
AHR act: AHR activators, primary screen, cell-based, luminescence, luciferase reporter, human; activation, % at 5 µM; AHR-responsive luciferase reporter cells; AID 2796, 2010; Aryl hydrocarbon receptor (Homo sapiens), P35869; 2.5% of 320,000 active; in the data active means activation above about 47%;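 further: 0% = vehicle wells and 100% = reference agonist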
Starred values were filed as active, the others as inactive; x = no result given.

SMILES	FXIIa inh 1536	Thrombin inh	KLK5 inh	FXIa inh	STAT3 activator	AHR act
CCC1=[N+](CC(=O)c2ccc(C)cc2)CCn2c(C)ccc21	2	-3	-3	1	96	71*
O=C(N/N=C/c1c[nH]c2ccccc12)c1cccc(Cl)c1	x	x	x	x	x	52*
COc1cccc(CCc2nnc(CCC(=O)NCCC3CCCCO3)o2)c1 (stereo unspecified)	x	x	x	x	x	3
CC(C)(C)C(=O)[C@@H]1[C@@H]2C(=O)N(C3CCCCC3)C(=O)[C@@H]2[C@H]2c3ccccc3C=CN12	x	x	x	x	115	93*
CS(=O)(=O)N(CC(O)Cn1c2ccccc2c2ccccc21)c1ccccc1 (stereo unspecified)	15	-4	-16	6	101	12
CN1C(=O)c2ccc(N3CCCC3)cc2C1=O	15	3	-18	2	88	-2
Cc1cc(OCC(=O)Nc2cccnc2)c2c(C)cc(=O)oc2c1	x	x	x	x	x	64*
CCOC(=O)c1c(NCc2ccccc2)n[nH]c1C	11	0	-12	10	119	48*
C=CCn1c(=O)[nH]c2cc(C(=O)N3CC=C(c4ccccc4)CC3)ccc2c1=O	4	-6	-1	-3	106	0
Cc1[nH]n(-c2ccccc2)c(=O)c1N=Nc1ccc(Cl)cc1	x	x	x	x	x	51*
COc1cccc(C(=O)Nc2ccc(C3CC3(Cl)Cl)cc2)c1 (stereo unspecified)	9	-2	-2	8	89	73*
CCOC(=O)c1ccc(S(=O)(=O)NCC(c2ccc(N(C)C)cc2)c2c[nH]c3ccccc23)cc1 (stereo unspecified)	5	-6	-25	3	113	10
CCOC(=O)c1sc(N/N=C/c2cc(Br)c(O)c(OC)c2)nc1C	x	x	x	x	x	67*
Cc1cccc(OCCCCCn2ccnc2)c1C	13	2	-21	2	89	22
C[C@@H]1CN([C@@H](C)CO)C(=O)c2cccc(NS(C)(=O)=O)c2O[C@H]1CN(C)CC1CCCCC1	x	x	x	x	x	-1
O=C(N/N=C/c1cccc([N+](=O)[O-])c1)c1cc(-c2ccc3c(c2)OCO3)n[nH]1	-3	-5	-1	0	x	20
Cn1c(Sc2ccccc2Cl)c(C=O)c2ccccc21	11	-3	2	7	93	1
Nc1ccc2oc(-c3cc(Br)ccc3Cl)nc2c1	-4	-2	8	0	92	49*
CC1(c2ccc3ccccc3c2)NC(=O)N(CC(=O)Nc2cccc(S(=O)(=O)N3CCOCC3)c2)C1=O (stereo unspecified)	3	-10	-13	-6	102	49*
COc1ccc(-c2cc(C(=O)N(C)Cc3ccccc3F)c3ccccc3n2)cc1OC	x	x	x	x	x	71*
CCC1CN(C(=O)N2CCC(C(=O)NCCc3ccc(OC)cc3OC)CC2)c2ccccc2O1 (stereo unspecified)	x	x	x	x	x	2
O=C(CC(Nc1ccc(F)cc1)C(=O)O)c1ccccc1 (stereo unspecified)	2	4	52*	1	55	-6
O=C(Nc1cnn(Cc2ccc(Cl)cc2)c1)c1cnccn1	-11	-8	2	-8	98	5
COc1ccc(/C=C/C(=O)OCC(=O)Nc2ccc(N3CCOCC3)cc2)cc1	21	20	82*	6	104	0
COc1cccc(-c2nnc(SCC(=O)Nc3ccc4c(c3)OCCO4)n2Cc2ccco2)c1	17	42*	47*	9	100	6
SMILES	FXIIa inh 1536	Thrombin inh	KLK5 inh	FXIa inh	STAT3 activator	AHR act
CC(C)Cn1c(-c2cccs2)nc2nc3ccccc3nc21	-79	-2	-208	-19	96	52*
CCOC(=O)c1cc(-c2cccnc2)nn1-c1ccccc1C	3	x	-2	2	94	1
COc1ccc(NC(=O)C2CSC(C)(C)N2C=O)cc1 (stereo unspecified)	6	9	-15	-2	100	21
Cc1ccc(NC(=O)c2ccc3nc[nH]c3c2)c(O)c1	2	-14	-4	-3	127	65*
Cc1occc1C(=O)NNC(=O)c1ccccc1Br	21	8	46*	16	108	18
O=C(COC(=O)c1ccc(O)cc1)NCCCc1ccccc1	43*	91*	23	28	105	x
Cc1ccc(N/C=C/C(=O)c2cccs2)cc1C	7	1	3	2	46	23
Cc1ccc2nc(NC(=O)c3cc(-c4ccco4)nc4ccccc34)sc2c1	17	-6	0	10	83	20
C/C(CC(=O)NCCCN1CCOCC1)=N\NC(=O)COc1ccc(Cl)cc1	15	2	-4	-1	106	5
CCC1(C)OC(=O)N2CCc3c(C)[nH]c4c(C)ccc(c34)C21C (stereo unspecified)	17	-1	-9	4	109	62*
CCn1ncc(Br)c1C(=O)Nc1cc([N+](=O)[O-])ccc1C	23	54*	3	19	98	42
Cc1nc(NCCCN2CCOCC2)c2oc3ccccc3c2n1	13	-5	-2	-3	92	9
O=C1CCCc2oc3c(c21)CCCC3	9	-13	-11	-3	108	0
Clc1cccc(OCCn2ccnc2)c1	x	x	x	x	x	12
O=C1/C(=C/c2c[nH]c3ccccc23)CCC/C1=C\c1c[nH]c2ccccc12	5	-1	5	6	90	65*
NC(=O)CC(NSc1ccccc1[N+](=O)[O-])C(=O)O (stereo unspecified)	3	1	1	1	x	2
Cc1ccc(N=Nc2c(N)n(-c3ccccc3)[nH]c2=O)cc1	16	22	40*	18	111	46
O=C(CN1CCCC1)Nc1c2c(nc3ccccc13)N(Cc1ccccc1)CC2	5	-2	-15	-2	101	71*
COc1ccc(-c2cc(C(F)F)n3ncc(C(=O)n4ccnc4C)c3n2)cc1	-3	88*	-17	-4	84	10
CN(C)c1ccc(NC(=O)c2ccc(Cn3cc([N+](=O)[O-])cn3)cc2)cc1	6	97*	-1	-3	108	71*
C=CCNC1=C(Cl)C(=O)c2ccccc2C1=O	14	1	-5	8	116	52*
Cc1cc(-c2ccc(S(=O)(=O)N3CCN(c4cccc(C)c4C)CC3)s2)on1	x	x	x	x	x	0
CC(=O)Nc1ccc(O)c(-c2nc3ccccc3s2)c1	7	2	-8	-2	117	72*
O=C(CCc1ccc(Oc2cc([N+](=O)[O-])cc([N+](=O)[O-])c2)cc1)N1CCCCCC1	11	2	-6	8	103	-1
CCN(CC(=O)Nc1cccc(OC)c1)CC(=O)Nc1ccc(C)cc1Cl	12	-23	-1	-6	97	4
CC(=O)Nc1nccc(-c2cc(-c3ccccc3)no2)n1	14	3	3	4	x	50*
O=C(Nc1ccc(N2CCOCC2)cc1)c1ccc(Cl)nc1	17	-2	0	17	91	73*
Brc1ccc(-c2cn3nc4c(nc3n2)CCCC4)cc1	14	2	4	1	38	-7
CCCCN(CC(=O)NCc1ccc(F)cc1)C(=O)c1ccco1	12	14	26	2	100	-1
